# This is a sample that favours compounds with a hit; in the whole collection about 2.5% have one here.
# A1 inh = caspase 3/7 activation in MEF A1-2A-BIM cells, primary screen, A1 inhibitor project, cell-based, luminescence, HTS; Caspase-Glo 3/7 luminescence, 3 h; percent of clofoctol response, vehicle zero; caspase activation, % (concentration not given with the values); 0.066% of 330,000 active; AID 2462, 2010;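 active = over half of replicate activation scores above 10%, or exactly half above 10 with the replicate mean above 10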
# sPLA2-III inh = human group III sPLA2 inhibitors, primary screen, biochemical, QFRET, BODIPY PC-A2 liposome substrate; QFRET BODIPY PC-A2 liposome hydrolysis, fluorescence; 0.56% of 370,000 active; inhibition, % at 12.2 µM; Group 3 secretory phospholipase A2 (Homo sapiens), Q9NZ20;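 active = inhibition above mean plus 3 SD of compounds lying within the high and low control bounds, cut at about 19% in these data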;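 also: 0% = median of test compound wells and 100% = no enzyme DMSO wells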
# Target sequence (Q9NZ20 whole entry, looked up): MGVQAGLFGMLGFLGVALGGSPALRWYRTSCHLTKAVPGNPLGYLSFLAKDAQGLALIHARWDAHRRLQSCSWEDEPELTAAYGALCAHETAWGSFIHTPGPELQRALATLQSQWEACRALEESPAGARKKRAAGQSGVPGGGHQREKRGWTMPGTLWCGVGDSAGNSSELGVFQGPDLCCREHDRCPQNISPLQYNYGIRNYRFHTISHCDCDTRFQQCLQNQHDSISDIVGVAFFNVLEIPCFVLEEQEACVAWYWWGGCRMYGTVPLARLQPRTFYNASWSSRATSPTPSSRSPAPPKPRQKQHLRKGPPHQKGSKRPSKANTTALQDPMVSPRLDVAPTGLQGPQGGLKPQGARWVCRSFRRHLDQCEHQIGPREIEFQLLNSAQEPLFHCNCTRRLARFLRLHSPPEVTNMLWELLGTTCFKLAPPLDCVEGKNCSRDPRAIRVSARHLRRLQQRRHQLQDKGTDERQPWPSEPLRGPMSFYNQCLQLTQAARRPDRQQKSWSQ
# MC4R antag cAMP = MC4R antagonists of cAMP signaling, primary screen, cell-based, TR-FRET, antagonist arm of biased-ligand search. Melanocortin receptor 4 (Homo sapiens), P32245. MC4R-expressing cells, MTII-stimulated cAMP, LANCE TR-FRET. inhibition, % at 6.5 µM. 0.48% of 360,000 active. AID 540295, 2011;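 active = inhibition above its plate's cutoff, the mean of tested wells on that plate plus 3 SD, cut at about 29% in these data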;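 also: 0% = Melanotan II alone and 100% = Melanotan II plus saturating MCL0020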
#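 Assay system: U2OS-MC4R stable cell line; Also added: Melanotan II; Technique: Eu-cAMP/anti-cAMP TR-FRET, emission 671 nm; Times: 30-min compound, 1-h challenge, 1-h detection, room temperature.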
# NTR1 agonist = agonists of human NTR1, primary screen, imaging, U2OS cells, beta-arrestin-GFP, high content; Neurotensin receptor type 1 (Homo sapiens), P30989; NTR1-U2OS beta-arrestin-GFP spot imaging, agonist mode; activation, % at 20 µM; 0.17% of 330,000 active;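 active = activation at or above 40% of the spot to cytoplasm intensity ratio, with at least 20 cells analyzed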;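 also: 0% = DMSO without peptide and 100% = 100 nM NTR1 peptide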
# Granule exo inh = LAMP-1 surface exposure blockers, TALL-104 cells – cell-based, flow cytometry, MLPCN library, primary screen; TALL-104 LAMP-1 surface exposure; cells stimulated with thapsigargin and PMA; inhibition, % at 10 µM; 0.66% of 360,000 active;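 active = inhibition above about 55%, limit read from the data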
# MC4R ag barr = MC4R agonists recruiting beta-arrestin, primary screen, cell-based, luminescence, agonist arm of biased-ligand search; Melanocortin receptor 4 (Homo sapiens), P32245; U2OS MC4R beta-arrestin complementation; percent of melanotan II response, DMSO zero; activation, % at 8.9 µM; 0.98% of 360,000 active; AID 540308, 2011;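 active = activation above a per-plate cutoff, the mean activation of sample wells on that plate plus 3 SD, cut at about 8% in these data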
# Exocytosis CP01 = inhibitors of lytic granule exocytosis, confirmation, TALL-104 cells, flow cytometry, Cherry Pick01; shares compounds with Granule exo inh; LAMP-1 externalization; stimulated with PMA plus thapsigargin; inhibition, % at 10 µM; 11% of 1,500 active; AID 651954, 2012; in the data active = inhibition above about 60%;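 also: 0% = stimulated vehicle wells and 100% = unstimulated wells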
# Starred values were filed as active, the others as inactive; . = no result shown.
SMILES,A1 inh,sPLA2-III inh,MC4R antag cAMP,NTR1 agonist,Granule exo inh,MC4R ag barr,Exocytosis CP01
O=C(Nc1cc(C(F)(F)F)ccc1Cl)C(Sc1ccccn1)c1ccccc1 (stereo unspecified),0.3,-4.2,0.9,2.3,104.3*,0.6,-13.6
Cc1ccc(NC(=S)NCCSc2ccc(Cl)cc2)cc1,0.3,-1.1,5.0,6.7,5.1,0.3,.
CC(C)(C)NC(=O)C(OC(=O)c1cccs1)c1ccc(F)cc1 (stereo unspecified),0.0,2.0,22.0,1.6,65.8*,0.6,-3.5
C=CCN1C(=O)[C@@H](CC(=O)NCCCOC)[C@]2(C(=O)OCC)CCCCC/C=C/12,.,-1.9,.,.,.,.,.
COc1ccc(C(=O)NCCc2cnc[nH]2)cc1OC,0.2,8.1,-3.8,1.6,-5.6,0.7,.
CC(C)C[C@@H]1COc2cccc(NCCO)c2S(=O)(=O)N1,.,6.9,.,.,.,.,.
CCC1Sc2ccc(S(=O)(=O)N3CCN(c4ccccc4)CC3)cc2NC1=O (stereo unspecified),0.5,-1.1,3.8,10.2,70.6*,2.3,-11.2
O=C(NCCCN1CCN(c2ccc(F)cc2)CC1)NC12CC3CC(CC(C3)C1)C2,-0.3,2.8,2.5,0.8,56.3*,3.5,-4.0
O[C@H](COc1ccc(Cl)cc1)CN1CCC(C(O)(c2ccccc2)c2ccccc2)CC1,.,-23.3,.,.,.,.,.
Nc1[nH]c(C(=O)c2ccccc2)c(-c2cccnc2)c1C(=O)NCCc1c[nH]c2ccccc12,.,-30.7,.,.,.,.,.
COc1ccc(OC)c2sc(N(CCN(C)C)C(=O)/C=C/c3cccs3)nc12,-0.5,-37.8,2.3,16.1,13.2,0.3,.
CC1=C(C(=O)N2CCCCCC2)CC(CC(=O)NCCCCc2ccccc2)C(=O)N1CCC1=CCCCC1 (stereo unspecified),.,-19.4,.,.,85.6*,.,0.2
Cc1cccc2c1-c1sc(C(=O)NCCCN3CCCC(C)C3)cc1CO2 (stereo unspecified),-0.6,-16.6,8.2,8.2,85.0*,2.2,-2.3
O=C(Nc1cccnc1)c1cc(-c2cccc(Br)c2)nc2ccccc12,-0.3,-12.1,3.8,9.5,-18.2,2.6,.
O=C(CN1C(=O)c2cccc([N+](=O)[O-])c2C1=O)NNC(=O)c1ccc(F)cc1,-0.4,2.8,5.6,1.4,-1.6,-1.7,.
COc1ccc(-c2csc(NC(=O)c3ccccc3NS(=O)(=O)c3ccc(C)cc3)n2)cc1,-0.9,-118.0,14.6,10.7,28.5,3.1,.
COc1ccc(NC(=O)c2cc([N+](=O)[O-])ccc2N2CCCCC2)cc1,-0.3,3.8,4.3,1.5,68.4*,-2.2,-13.1
COc1ccc(NC(=O)C2C(c3ccccc3)C2(Cl)Cl)c(OC)c1 (stereo unspecified),0.3,13.7,-1.4,0.7,66.3*,1.0,-14.3
CCOc1ccccc1N(CC(=O)NC1CCCCC1)S(=O)(=O)c1ccc(C)cc1,-1.0,-1.9,13.1,4.7,93.4*,1.3,-11.9
Cc1cccc(C)c1OCC(O)CN(Cc1ccccc1O)C1CCCCC1 (stereo unspecified),0.3,1.2,-3.8,5.7,57.3*,0.8,-3.5
CCCNC(=O)C1(C)CCN(Cc2ccc(-c3ccccn3)cc2)C1 (stereo unspecified),.,14.6,10.8,.,-1.9,1.5,.
CCOC(=O)C1=C(N)OC2=C(C(=O)CC(C)(C)C2)C1c1cc(CSc2nnnn2C)cs1 (stereo unspecified),0.0,-1.0,13.9,-0.2,-2.1,-1.5,.
Cc1cccc(/C=N/NC(=O)c2cccc(NC(=O)c3ccccc3)c2)n1,-0.1,-6.0,1.6,0.4,11.0,-3.2,.
COc1ccccc1N1C(=O)c2ccccc2NC1c1ccncc1 (stereo unspecified),-0.1,4.3,3.3,1.5,-2.0,-1.5,.
CCOC(=O)c1cc(-c2csc(-c3ccc(C(C)(C)C)cc3)n2)on1,0.9,1.5,13.9,1.5,-2.5,0.5,.
SMILES,A1 inh,sPLA2-III inh,MC4R antag cAMP,NTR1 agonist,Granule exo inh,MC4R ag barr,Exocytosis CP01
C(#CC1=CCCCC1)CNCC1CC1,.,-1.1,.,.,.,.,.
CCCCCCCCNCCS(=O)(=O)NCc1ccccc1,.,-4.8,3.0,.,63.1*,7.7,32.0
Cc1cccnc1C(NC(=O)C1CCN(CCCc2ccccc2)CC1)c1ccc(Cl)cc1 (stereo unspecified),.,-10.9,11.0,.,5.5,-1.7,.
CCN1CCN(c2ccc(NC(=O)CCc3c(C)nc4c(-c5ccccc5)c(C)nn4c3C)cc2)CC1,0.8,-15.1,10.2,11.0,56.1*,-0.1,28.2
Cc1cccc(C)c1NC(=O)C1CCCN1S(=O)(=O)c1ccc2c(c1)n(C)c(=O)c(=O)n2C (stereo unspecified),1.3,.,7.1,-1.4,-0.3,0.7,.
Cc1ccc(NC(=O)c2ccccc2CCc2ccccc2)c(C)c1,1.6,3.9,8.3,1.5,-0.1,4.0,.
O=[N+]([O-])c1cccc(-c2cc(-c3cc(Br)ccc3O)[nH]n2)c1,1.8,-8.2,1.9,25.0,99.5*,1.0,99.5*
CCCCCCn1c(COc2ccccc2F)nnc1SCC(=O)N1c2ccccc2NC(=O)C1(C)C,0.6,-22.0,8.4,31.7,75.0*,1.4,-8.7
CC(=O)c1sc2nc(C)c3c(c2c1N)CCCC3,-0.3,7.4,-8.8,1.3,62.3*,-2.1,-5.2
O=C(Cn1nnc(-c2ccc(N3CCOCC3)cc2)n1)c1ccccc1,.,-46.5,.,.,.,.,.
O=C(CSc1nc(C2CC2)nc2ccccc12)Nc1ccccc1,-0.8,-1.4,2.2,-1.1,77.5*,5.0,-4.1
Cn1nc(C(C)(C)C)cc1NC(=O)C1(C)CCN1C(=O)c1ccccc1CCc1ccccc1 (stereo unspecified),.,-15.8,4.7,.,97.5*,1.8,-4.2
O=[N+]([O-])c1ccc(N2N=C(c3ccccc3)CC2c2ccccc2O)cc1 (stereo unspecified),-0.4,-38.6,2.6,0.1,57.6*,-1.1,28.1
CC(CC(=O)OCC(=O)NCc1ccc(Cl)cc1)c1ccccc1 (stereo unspecified),0.7,-15.0,-0.9,-1.8,5.5,-0.7,.
C[C@H]1[C@@H](NCc2cccs2)CC[C@@]23CCCN2C(=O)CCC[C@@H]13,.,-1.2,.,.,.,.,.
O=C(Cc1cccs1)N(Cc1cccs1)C1(C(=O)NC2CCCC2)CCCCC1,0.5,-4.2,2.1,-0.2,76.9*,-2.7,3.4

# Screening data from PubChem.
